FXIa inh: blocks human coagulation factor XIa protease activity | actives 0.14% (n = 220,000) | P03951 | purified FXIa, Boc-Glu-Ala-Arg-AMC fluorogenic substrate | AID 798 | inhibition, % at 5 µM;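 active = inhibition of at least 40%; inactive = inhibition below 40%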;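 also: fluorescence of freed AMC excited at 355 nm; 0% = enzyme without compound and 100% = no enzyme blank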
Target sequence (P03951 19-387 limits assumed): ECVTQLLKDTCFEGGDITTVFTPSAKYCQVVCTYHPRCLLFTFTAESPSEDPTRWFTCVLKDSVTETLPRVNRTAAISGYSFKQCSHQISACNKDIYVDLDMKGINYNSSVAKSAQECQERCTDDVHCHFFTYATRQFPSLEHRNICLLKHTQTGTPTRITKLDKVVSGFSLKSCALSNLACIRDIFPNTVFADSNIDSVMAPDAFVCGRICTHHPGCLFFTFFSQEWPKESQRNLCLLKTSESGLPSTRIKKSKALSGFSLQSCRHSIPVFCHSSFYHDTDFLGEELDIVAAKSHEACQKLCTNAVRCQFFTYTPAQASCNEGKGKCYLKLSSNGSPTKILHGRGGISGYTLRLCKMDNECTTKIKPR
Target sequence (P03951 388-625 limits assumed): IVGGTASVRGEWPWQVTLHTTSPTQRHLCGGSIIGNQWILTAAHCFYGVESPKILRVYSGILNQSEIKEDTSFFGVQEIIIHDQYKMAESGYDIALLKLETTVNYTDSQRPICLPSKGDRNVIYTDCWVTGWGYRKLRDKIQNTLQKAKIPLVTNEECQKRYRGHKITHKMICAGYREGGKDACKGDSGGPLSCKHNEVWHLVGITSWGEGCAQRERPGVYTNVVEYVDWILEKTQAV
Thrombin inh: thrombin (human) inhibition | P00734 | alpha-thrombin, Boc-VPR-AMC fluorogenic substrate cleavage | inhibition, % at 5 µM | actives 0.26% (n = 220,000);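 active = inhibition at or above 40%; inactive = inhibition below 40%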;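 also: 0% = enzyme with no compound and 100% = wells without enzyme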
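Test system: human alpha-thrombin protein / Dosing: one concentration per compound, 5 µM, with 0.2% DMSO / Medium: pH 7.5 Tris-saline with Tween 20 / Benchmarks: no-compound enzyme wells and no-enzyme blanks / Read-out basis: percent inhibition of thrombin substrate cleavage / Timing: reaction at room temperature / Measured by: fluorescence, ex 355 nm, em 460 nm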
hK5 inh: blocks human kallikrein 5 protease activity. Q9Y337. recombinant hK5, fluorogenic AMC substrate cleavage. inhibition, % at 5 µM. actives 0.59% (n = 210,000). AID 873;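 active = inhibition of 40% or more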;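 also: 0% = enzyme controls without compound and 100% = no-enzyme blanks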
FXIIa inh 1536: factor XIIa (human) inhibition; purified FXIIa, Boc-QGR-AMC fluorogenic substrate, 2 h; inhibition, % at 5 µM; actives 0.3% (n = 220,000); AID 800; in the data active = inhibition above about 40%;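 also: 0% = enzyme with no compound and 100% = blank without enzyme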
Redox H2O2 prof: compounds producing H2O2 with reducing agent – biochemical, NIH compound library profiling, artefact control for MLSCN library redox annotation, primary screen. DTT-dependent redox cycling H2O2, phenol red/HRP absorbance; 100% = 100 µM peroxide control, 0% = buffer. activation, % at 10 µM. actives 0.03% (n = 200,000);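 active = activation of at least 50% relative to the plate's high and low controls in the primary single-dose screen; inactive = activation below 50%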;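 also: compound incubated with DTT at 0.8 mM final as the reducing agent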
S1P3 antagonist: blocks the human S1P3 receptor | Q99500 | CHO S1P3 NFAT-BLA reporter, FRET fluorescence, antagonist mode | actives 0.27% (n = 170,000) | inhibition, % at 4.98 µM | AID 485;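 active = inhibition above the plate cutoff, the mean inhibition of test wells on that plate plus 3 SD, cut at about 28% in these data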;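 also: cells challenged with S1P at its EC80 of 0.8 µM; blue over green emission ratio from cleaved BLA substrate after 4 h stimulation; 0% = S1P-stimulated wells and 100% = unstimulated DMSO-only wells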
Numbers without * were called inactive; x = no result shown. The list is not random: actives were taken first. Their share in the collection is about 1.2%.

SMILES	FXIa inh	Thrombin inh	hK5 inh	FXIIa inh 1536	Redox H2O2 prof	S1P3 antagonist
COc1cc2c3c(c1)C1(C(=O)N3C(C)(C)C=C2C)C(C#N)=C(N)Oc2cc(O)ccc21 (stereo not drawn)	4	12	64*	25	-2	8
CCOC(=O)c1[nH]c(C)c(C(=O)OCC(=O)N2CC(=O)Nc3ccccc32)c1C	8	8	42*	29	0	-12
O=C(Nc1ccnc(-c2cccnc2)n1)c1cccs1	-3	-5	-6	0	-2	-4
CN(c1ccc(C(=O)NCc2ccccc2)cc1)S(C)(=O)=O	6	25	40*	23	1	-15
CC(=O)c1c(NC(=O)c2ccccc2)[nH]c(-c2ccccc2)nc1=S	-7	1	-12	2	0	-5
O=C(C1CCCCC1)N1CCC(c2nc3ccccc3[nH]2)CC1	-1	18	71*	13	18	-18
O=C(COC(=O)CCc1nc2ccccc2c(=O)[nH]1)Nc1ccccc1Cl	1	-1	1	7	x	9
Fc1ccccc1N1CCN(Cc2nc(-c3ccc(Cl)cc3Cl)no2)CC1	22	25	56*	33	0	-15
S=C(NCC1CCCO1)Nc1ccc(Nc2ccccc2)cc1 (stereo not drawn)	29	-3	40*	25	-2	11
Cc1ccc(CSCC(=O)Nc2ccc3c(c2)OCO3)cc1	17	-3	46*	26	0	x
CCOC(=O)c1c(O)c2cc(Cl)ccc2n(CC)c1=O	32	34	27	50*	x	-9
CC12C=CC3(O1)C(C(=O)N(c1cccnc1)C3C(=O)NC1CCCCC1)C2C(=O)Nc1ccccc1 (stereo not drawn)	2	11	72*	24	0	x
OCC1(CCOc2ccccc2)CCN(Cc2nc3ccc(F)cc3[nH]2)CC1	1	-2	1	9	0	8
O=C(O)/C=C/C(=O)N1CCN(S(=O)(=O)c2cc(C(F)(F)F)ccc2Cl)CC1	34	18	53*	31	-1	7
CCOC(=O)c1sc(N(C)C(C)=O)nc1C	19	1	-4	42*	1	x
CCn1c(=S)[nH]c2nc3c(cc2c1=O)CCCC3	10	33	88*	14	2	x
CC(=O)N1C(=O)/C(=C2\SC(=S)N(NS(=O)(=O)c3ccc(C)cc3)C2=O)c2ccccc21	-1	12	4	2	0	-6
Cc1cccc(N=Nc2cnc(N)s2)c1	-1	1	5	12	x	-2
CC1(C)CC(=O)C(C=Nc2ccccc2C(=O)O)=C(O)C1	1	0	12	13	-1	-35
COc1ccc(NC(=O)c2ccc(Cn3cc(Cl)cn3)cc2)cc1	-3	-6	-1	7	0	2
CCOc1ccc(NC(=S)Nc2ccc(Br)cc2Cl)cc1	-6	-6	-6	4	1	0
CC(C)(C)C(=O)COC(=O)CNC(=O)c1ccc(Oc2ccccc2)cc1	1	5	44*	34	0	x
Cc1ccnn1C(C)C(=O)O (stereo not drawn)	-1	1	4	7	-2	-12
COc1ccc(C)cc1NC(=O)COC(=O)C1CCN(C(=O)c2ccc(Cl)cc2)CC1	49*	27	28	26	-1	-40
COc1ccccc1NC(=O)Cn1c2ccccc2c2nc3n(c(=O)c21)CCS3	-4	1	-14	0	-1	-3
SMILES	FXIa inh	Thrombin inh	hK5 inh	FXIIa inh 1536	Redox H2O2 prof	S1P3 antagonist
Nc1cccc(-c2nc3ccccc3s2)c1	-6	-11	-1	-19	1	x
O=c1cc(-c2ccc([N+](=O)[O-])cc2)nc2cc(-c3ccc(Cl)cc3)[nH]n12	16	63*	48*	-3	0	-23
CCOC(=O)CC1Sc2ccccc2NC1=O (stereo not drawn)	2	-23	0	3	3	x
CC(C)c1ccc(-c2noc(C3CCCN(C(=O)c4ccc(F)cc4F)C3)n2)cc1 (stereo not drawn)	-10	61*	-10	3	1	0
COc1cccc2cc(C(=O)NCC3CCCO3)c(=O)oc12 (stereo not drawn)	14	104*	44*	17	0	x
CS(=O)(=O)N(Cc1ccccc1)c1ccc(C(=O)NCc2ccccc2)cc1	-1	-3	-2	7	0	x
COc1cc(OC)cc(C(=O)N[C@H](C(=O)Nc2ccc3c(c2)OCO3)C(C)C)c1	0	-13	3	1	0	-10
Cc1ccccc1-n1nc(C(=O)c2cccs2)cc(-c2nc3ccccc3[nH]2)c1=N	-1	1	-77	0	3	x
Cc1cc(C)cc(OCC(=O)OCCN2C(=O)c3ccccc3C2=O)c1	-16	-3	-33	6	0	x
O=C(NCCSc1ccccc1)c1ccccc1	-6	0	89*	0	1	1
Cc1ccc(C(=O)N2C(CC(=O)Nc3ccc(Cl)cc3)C(=O)NC3CCCCC32)cc1 (stereo not drawn)	-3	50*	18	11	-1	1
CCOCC(=O)Nc1ccc(S(=O)(=O)Nc2ncccn2)cc1	25	1	1	53*	1	-3
Cc1cccc(N/N=C(\C=N\N)C(=O)c2ccc(Br)cc2)c1	2	-8	-3	8	0	0
COc1ccc(CCNS(=O)(=O)c2cccc(C)c2)cc1OC	3	-7	1	12	0	x
CC(c1ccccc1)n1c(-c2ccncc2)n[nH]c1=S (stereo not drawn)	-7	4	-16	4	-2	-3
Cc1cccc(C)c1OCC(O)CN (stereo not drawn)	11	19	52*	6	-1	5
Nc1nnc(CCS(=O)(=O)c2cc(Cl)ccc2Cl)s1	0	1	-2	11	0	77*
COCCNC(=O)C1=NOC(Cn2cc(C#N)c(=O)n(C)c2=O)C1 (stereo not drawn)	-5	-13	-3	7	-1	-5
CSc1ccc(CN(C)CC(=O)Nc2c(F)cccc2F)cc1	0	15	-3	6	0	-19
CC(C)NC(=O)C(=O)NCCCN1CCOCC1	8	17	18	24	0	-4

Screening results from PubChem BioAssay.
